Assay outcomes deposited in PubChem by several laboratories.
CHT inh: inhibitors of human choline transporter CHT. 310,000 compounds, 0.86% hits. B-score at 10 µM. CHT-expressing cells, membrane potential dye, choline response; stronger effect = lower value. AID 488975;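 active means B-score over 3 SD under the library average, and starting fluorescence ratio not unusually high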;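 further: choline stimulus applied at its EC90 after an EC20 pre-addition; B-score computed on integrated fluorescence ratio after choline addition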
Target sequence (Q9GZV3 whole entry, looked up): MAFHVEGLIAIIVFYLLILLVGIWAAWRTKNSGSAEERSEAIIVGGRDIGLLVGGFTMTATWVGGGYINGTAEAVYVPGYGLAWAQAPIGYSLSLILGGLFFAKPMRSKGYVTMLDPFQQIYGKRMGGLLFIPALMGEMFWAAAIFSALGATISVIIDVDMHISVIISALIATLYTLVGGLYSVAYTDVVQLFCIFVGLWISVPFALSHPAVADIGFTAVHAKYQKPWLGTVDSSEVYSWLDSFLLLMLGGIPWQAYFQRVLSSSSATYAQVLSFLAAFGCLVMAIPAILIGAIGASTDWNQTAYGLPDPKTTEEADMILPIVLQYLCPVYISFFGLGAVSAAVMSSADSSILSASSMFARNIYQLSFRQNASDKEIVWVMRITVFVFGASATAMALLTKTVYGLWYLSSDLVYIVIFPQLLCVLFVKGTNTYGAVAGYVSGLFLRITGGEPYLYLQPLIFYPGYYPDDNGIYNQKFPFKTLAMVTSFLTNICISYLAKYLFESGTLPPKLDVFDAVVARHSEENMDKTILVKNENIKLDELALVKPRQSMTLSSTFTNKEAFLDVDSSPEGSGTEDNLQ
CHT allo act: allosterically activates the human high affinity choline transporter; B-score at 10 µM; CHT-expressing cells, membrane potential dye, choline EC20; stronger effect = higher value; LV-AA mutant CHT in HEK293 cells; 310,000 compounds, 0.49% hits; Q9GZV3;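 active means initial fluorescence not abnormally high and integrated response B-score, plate-corrected, over 3 SD above library mean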
Rad51 HR inh: blocks human Rad51 in homologous recombination; hRad51 DNA strand exchange, fluorescence dequenching; inhibition, % at 10 µM; 200,000 compounds, 0.085% hits; AID 1385;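 active means inhibition above 40% at the single screening dose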;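 further: 0% = DMSO control wells and 100% = blanks with heterologous ssDNA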
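Read-out basis: percent inhibition relative to plate controls and blanks / Assay system: human Rad51 nucleoprotein filaments preassembled on unlabelled ssDNA / Timing: filaments 15 min 37 °C, then compound 30 min / Control set: per-plate controls and blanks / Technique: fluorescence dequenching at 485/520 nm / Compound: 10 µM final, single point / Also added: Fluorescein- and BHQ1-tagged 47-mer duplex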
KCC2 mod: KCC2 (human) Cl- transport modulation; 190,000 compounds, 2.2% hits; AID 1456; B-score of Tl+ flux slope (higher = more flux/activation; lower = inhibition) at 10 µM; Q9H2X9; KCC2 cells, thallium flux FluoZin-2 fluorescence;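 active means thallium flux slope and its plate-corrected score both differing from the plate sample mean at a set confidence after two filtering rounds, in either direction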;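 further: slope of fluorescence scaled to starting intensity during 10 to 20 s after thallium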
CHT inh conf: confirmation of human choline transporter CHT inhibitors; shares compounds with CHT inh; CHT-expressing cells, choline membrane potential dye; LV-to-AA substituted CHT, HEK293 cells; CHT activity remaining % of control (stronger effect = lower value), % at 10 µM; 2,400 compounds, 70% hits; AID 493221;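 active means choline transporter activity left, mean of duplicates at 10 µM, below buffer-only control mean minus 3 SD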;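 further: depolarization triggered by choline at its EC90 following an EC20 pre-addition; 0% = hemicholinium-3 full block and 100% = buffer-only control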
HEK293 CHT ctr: CHT inhibitor counter-screen hit in parental HEK293 cells | 2,400 compounds, 4% hits | AID 493222 | shares compounds with CHT inh | membrane potential dye, choline response; active = decrease or increase beyond buffer ±3SD | membrane potential ratio readout (active if shifted either direction beyond buffer ±3SD; no single direction) at 10 µM;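 further: parental cells lack the transporter so any hit is non-specific; ratio is peak minus trough fluorescence over baseline after EC90 choline challenge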
The depositor's hits bear a star; i = inactive; / = no result given. An excerpt weighted towards active compounds, which were near 2.6% of everything screened.

SMILES	CHT inh	CHT allo act	Rad51 HR inh	KCC2 mod	CHT inh conf	HEK293 CHT ctr
CC(=O)N1c2ccc(S(=O)(=O)NCCC(=O)NC3CCCC(C)C3C)cc2CC1C (stereo unspecified)	-6.8*	i	/	/	38%*	i
COc1ccc(S(=O)(=O)N2CCCCCC2)cc1C(=O)N(C)Cc1ccc(C(C)(C)C)cc1	i	i	/	/	/	/
O=C(NC(=S)Nc1ccccc1Cl)c1ccco1	i	i	/	/	/	/
CN(C)C(=O)c1ccccc1Sc1ccc(Cl)cc1Cl	-5*	i	-5	-1.7	i	i
CC(/C=C1\NC(=S)NC1=O)=C\c1ccccc1	-5.5*	i	1	-2.6	68%*	i
Cc1ccccc1C(=O)NC(=S)N(C)C1CCCCC1	i	i	/	/	/	/
COc1ccc(CCn2c(S)nc3ccccc3c2=O)cc1	i	i	/	/	/	/
O=C(NC1CCCCC1)C(c1ccc(O)cc1)N(C(=O)c1cnccn1)c1cccc(F)c1 (stereo unspecified)	i	i	/	/	/	/
CC(C)CN1CCNC(=O)C1CC(=O)NCCc1ccc(C(F)(F)F)cc1 (stereo unspecified)	-4.9*	i	/	-0.16	i	i
CN1CCN(c2ccc(CNS(=O)(=O)c3ccc(Cl)cc3)cc2)CC1	i	i	/	0.15	/	/
Cc1nn2c(NCCOCCO)c3c(nc2c1-c1ccccc1)CCCC3	-5.2*	i	2	-0.22	31%*	i
Cc1ccccc1NC(=O)c1ccc(C)c(S(=O)(=O)N2CCN(C)CC2)c1	-5.7*	i	/	/	59%*	i
O=C(NCc1cccc(CNC(=O)C(=O)NCc2ccco2)c1)C(=O)NCc1ccco1	i	i	1	1.4	/	/
CC(=O)N(C)c1ccc(OCC(O)CN(Cc2ccco2)S(=O)(=O)c2ccc(C)cc2)cc1 (stereo unspecified)	i	i	-8	1.1	/	/
O=C(CCCc1nc2ccccc2s1)Nc1ccc(N2CCOCC2)cc1	-6.7*	i	-8	0.88	i	i
COC(=O)C1=C(C)N(C2CCCCC2)C(=O)/C1=C\c1cccs1	i	i	12	1.1	/	/
O=C(CSc1nnc(CNc2ccccc2)o1)N1CCc2ccccc21	i	i	-1	-1	/	/
CCOC(=O)Cc1csc(SCC(=O)NC2CCC(C)CC2)n1 (stereo unspecified)	i	i	/	/	/	/
Cc1occc1C(=O)N/N=C/c1sc(N2CCOCC2)nc1-c1ccccc1	-9.1*	i	10	0.0018	i	i
COc1cccc(CN(C)CC(=O)Nc2ccccc2N2CCOCC2)c1OC	i	i	-11	-0.18	/	/
CCOC(=O)CSCc1c(C#N)c2ccccc2n1C	-6.8*	i	0	/	i	i
CCc1cc2c(NCC(=O)O)ncnc2s1	i	i	9	0.4	/	/
CCCNC(=O)c1ccc(Cl)cc1Cl	i	i	-4	-0.064	/	/
CC(=O)OC(C(=O)NC1CCCCC1)c1ccc(C)cc1 (stereo unspecified)	i	i	2	0.55	/	/
Cc1ccc(CS(=O)Cc2ccc(C(=O)NC3CCCCCC3)o2)cc1 (stereo unspecified)	-9.5*	i	/	/	36%*	i
CN(Cc1ccccc1F)C(=O)CCCNC(=O)c1ccc(Cl)cc1	-5.8*	i	/	/	55%*	i
CCOC(=O)c1cnc2c(C(F)(F)F)cccc2c1N1CCN(C)CC1	-10*	i	/	/	30%*	3.3*
CCc1nnc(NS(=O)(=O)c2ccc(NC(=O)c3ccc(Br)cc3)cc2)s1	-6.7*	i	/	/	36%*	i
Cc1ccc(NCc2nnc(SCC(=O)Nc3cccc(O)c3)n2CC2CCCO2)c(C)c1 (stereo unspecified)	i	i	7	-0.57	/	/
Fc1ccc(-c2nc3ccccc3[nH]2)cc1	i	i	-21	0.69	/	/
